Assay results from ChEMBL document CHEMBL4428053, “Application of a Parallel Synthetic Strategy in the Discovery of Biaryl Acyl Sulfonamides as Efficient and Selective NaV1.7 Inhibitors” (J Med Chem, 2016).
Activity calls are given as the source filed them. No cut-off for these calls is given here.

Columns and labels:
[1] = target: T1, Sodium channel protein type 9 subunit alpha (Homo sapiens, UniProt Q15858); experiment: Inhibition of human Nav1.7 expressed in HEK293 cells at 5 uM incubated for 3 to 5 mins at -125 mV holding potential by electrophysiology assay relative to control; format: cell-based
Target sequence in this assay (Q15858 whole entry, looked up): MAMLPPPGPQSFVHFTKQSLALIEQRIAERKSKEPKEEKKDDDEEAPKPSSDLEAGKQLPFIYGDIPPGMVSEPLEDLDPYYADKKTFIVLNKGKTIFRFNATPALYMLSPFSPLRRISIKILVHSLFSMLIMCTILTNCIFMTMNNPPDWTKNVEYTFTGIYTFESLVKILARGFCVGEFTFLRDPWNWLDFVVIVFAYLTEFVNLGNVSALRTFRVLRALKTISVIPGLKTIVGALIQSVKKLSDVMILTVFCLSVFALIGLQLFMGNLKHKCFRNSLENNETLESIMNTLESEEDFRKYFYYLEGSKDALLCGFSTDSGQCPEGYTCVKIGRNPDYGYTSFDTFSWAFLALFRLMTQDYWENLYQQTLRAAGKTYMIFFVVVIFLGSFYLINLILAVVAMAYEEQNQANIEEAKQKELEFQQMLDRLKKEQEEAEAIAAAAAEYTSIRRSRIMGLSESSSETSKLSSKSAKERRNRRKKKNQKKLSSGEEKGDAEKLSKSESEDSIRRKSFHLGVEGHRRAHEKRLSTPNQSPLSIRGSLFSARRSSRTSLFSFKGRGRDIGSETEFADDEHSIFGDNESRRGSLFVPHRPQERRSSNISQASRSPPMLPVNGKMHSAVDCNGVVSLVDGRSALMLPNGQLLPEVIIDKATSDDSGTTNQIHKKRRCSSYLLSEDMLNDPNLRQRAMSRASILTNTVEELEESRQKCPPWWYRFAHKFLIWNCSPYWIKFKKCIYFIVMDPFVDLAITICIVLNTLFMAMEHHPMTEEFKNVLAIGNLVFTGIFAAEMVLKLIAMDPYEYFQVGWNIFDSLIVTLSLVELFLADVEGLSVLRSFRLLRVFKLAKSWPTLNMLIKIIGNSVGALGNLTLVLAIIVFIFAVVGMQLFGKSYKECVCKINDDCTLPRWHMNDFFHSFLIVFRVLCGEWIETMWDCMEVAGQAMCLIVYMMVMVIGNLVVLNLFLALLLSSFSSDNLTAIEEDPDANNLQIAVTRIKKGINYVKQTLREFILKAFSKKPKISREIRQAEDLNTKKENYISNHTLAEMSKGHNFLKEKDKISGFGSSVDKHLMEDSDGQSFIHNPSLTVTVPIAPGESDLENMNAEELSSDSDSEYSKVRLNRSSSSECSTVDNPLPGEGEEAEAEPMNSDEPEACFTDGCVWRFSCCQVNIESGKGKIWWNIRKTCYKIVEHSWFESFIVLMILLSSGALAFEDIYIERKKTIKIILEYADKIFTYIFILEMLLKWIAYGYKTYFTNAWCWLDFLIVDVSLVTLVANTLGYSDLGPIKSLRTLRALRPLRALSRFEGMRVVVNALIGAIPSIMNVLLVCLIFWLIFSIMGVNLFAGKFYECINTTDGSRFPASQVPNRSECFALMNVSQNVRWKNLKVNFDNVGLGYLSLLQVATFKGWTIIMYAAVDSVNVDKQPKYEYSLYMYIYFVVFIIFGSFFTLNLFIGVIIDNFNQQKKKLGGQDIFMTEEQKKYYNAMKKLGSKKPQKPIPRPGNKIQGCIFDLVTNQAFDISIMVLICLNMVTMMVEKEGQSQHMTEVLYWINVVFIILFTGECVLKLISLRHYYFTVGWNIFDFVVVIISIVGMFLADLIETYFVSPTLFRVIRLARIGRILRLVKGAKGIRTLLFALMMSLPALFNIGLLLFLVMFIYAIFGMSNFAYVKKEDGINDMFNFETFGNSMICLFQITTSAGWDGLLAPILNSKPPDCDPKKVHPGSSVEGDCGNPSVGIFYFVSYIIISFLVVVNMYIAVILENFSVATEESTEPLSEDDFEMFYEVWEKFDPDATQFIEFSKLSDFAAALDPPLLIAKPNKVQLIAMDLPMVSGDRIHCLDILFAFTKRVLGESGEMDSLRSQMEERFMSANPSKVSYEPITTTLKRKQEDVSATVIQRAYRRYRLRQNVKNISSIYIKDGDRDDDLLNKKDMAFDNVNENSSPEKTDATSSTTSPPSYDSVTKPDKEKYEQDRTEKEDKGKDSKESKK

Mus musculus = experiment: In vivo inhibition of Nav1.7 in C57BL/6 mouse assessed as reduction in histamine-induced scratching bouts at 30 mg/kg, po administered 4 hrs prior to histamine challenge measured for 15 mins; format: functional, organism-based
Outline: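 Mice were dosed orally with vehicle, diphenhydramine (30 mg/kg, n = 8) or test article at 30 (n = 9), 100 (n = 10) or 300 (n = 10) mg/kg; vehicle n = 12. All groups received histamine intradermally. Total scratch bouts were counted, with unbound plasma concentration reported per dose. Statistics: one-way ANOVA with Dunnett's test versus vehicle.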

[2] = target: Sodium channel protein type 5 subunit alpha (Homo sapiens, UniProt Q14524); experiment: Inhibition of human Nav1.5 expressed in HEK293 cells incubated for 3 to 5 mins at -50 mV holding potential by electrophysiology assay; format: cell-based
Sodium channel protein type 5 subunit alpha, sequence (Q14524 whole entry): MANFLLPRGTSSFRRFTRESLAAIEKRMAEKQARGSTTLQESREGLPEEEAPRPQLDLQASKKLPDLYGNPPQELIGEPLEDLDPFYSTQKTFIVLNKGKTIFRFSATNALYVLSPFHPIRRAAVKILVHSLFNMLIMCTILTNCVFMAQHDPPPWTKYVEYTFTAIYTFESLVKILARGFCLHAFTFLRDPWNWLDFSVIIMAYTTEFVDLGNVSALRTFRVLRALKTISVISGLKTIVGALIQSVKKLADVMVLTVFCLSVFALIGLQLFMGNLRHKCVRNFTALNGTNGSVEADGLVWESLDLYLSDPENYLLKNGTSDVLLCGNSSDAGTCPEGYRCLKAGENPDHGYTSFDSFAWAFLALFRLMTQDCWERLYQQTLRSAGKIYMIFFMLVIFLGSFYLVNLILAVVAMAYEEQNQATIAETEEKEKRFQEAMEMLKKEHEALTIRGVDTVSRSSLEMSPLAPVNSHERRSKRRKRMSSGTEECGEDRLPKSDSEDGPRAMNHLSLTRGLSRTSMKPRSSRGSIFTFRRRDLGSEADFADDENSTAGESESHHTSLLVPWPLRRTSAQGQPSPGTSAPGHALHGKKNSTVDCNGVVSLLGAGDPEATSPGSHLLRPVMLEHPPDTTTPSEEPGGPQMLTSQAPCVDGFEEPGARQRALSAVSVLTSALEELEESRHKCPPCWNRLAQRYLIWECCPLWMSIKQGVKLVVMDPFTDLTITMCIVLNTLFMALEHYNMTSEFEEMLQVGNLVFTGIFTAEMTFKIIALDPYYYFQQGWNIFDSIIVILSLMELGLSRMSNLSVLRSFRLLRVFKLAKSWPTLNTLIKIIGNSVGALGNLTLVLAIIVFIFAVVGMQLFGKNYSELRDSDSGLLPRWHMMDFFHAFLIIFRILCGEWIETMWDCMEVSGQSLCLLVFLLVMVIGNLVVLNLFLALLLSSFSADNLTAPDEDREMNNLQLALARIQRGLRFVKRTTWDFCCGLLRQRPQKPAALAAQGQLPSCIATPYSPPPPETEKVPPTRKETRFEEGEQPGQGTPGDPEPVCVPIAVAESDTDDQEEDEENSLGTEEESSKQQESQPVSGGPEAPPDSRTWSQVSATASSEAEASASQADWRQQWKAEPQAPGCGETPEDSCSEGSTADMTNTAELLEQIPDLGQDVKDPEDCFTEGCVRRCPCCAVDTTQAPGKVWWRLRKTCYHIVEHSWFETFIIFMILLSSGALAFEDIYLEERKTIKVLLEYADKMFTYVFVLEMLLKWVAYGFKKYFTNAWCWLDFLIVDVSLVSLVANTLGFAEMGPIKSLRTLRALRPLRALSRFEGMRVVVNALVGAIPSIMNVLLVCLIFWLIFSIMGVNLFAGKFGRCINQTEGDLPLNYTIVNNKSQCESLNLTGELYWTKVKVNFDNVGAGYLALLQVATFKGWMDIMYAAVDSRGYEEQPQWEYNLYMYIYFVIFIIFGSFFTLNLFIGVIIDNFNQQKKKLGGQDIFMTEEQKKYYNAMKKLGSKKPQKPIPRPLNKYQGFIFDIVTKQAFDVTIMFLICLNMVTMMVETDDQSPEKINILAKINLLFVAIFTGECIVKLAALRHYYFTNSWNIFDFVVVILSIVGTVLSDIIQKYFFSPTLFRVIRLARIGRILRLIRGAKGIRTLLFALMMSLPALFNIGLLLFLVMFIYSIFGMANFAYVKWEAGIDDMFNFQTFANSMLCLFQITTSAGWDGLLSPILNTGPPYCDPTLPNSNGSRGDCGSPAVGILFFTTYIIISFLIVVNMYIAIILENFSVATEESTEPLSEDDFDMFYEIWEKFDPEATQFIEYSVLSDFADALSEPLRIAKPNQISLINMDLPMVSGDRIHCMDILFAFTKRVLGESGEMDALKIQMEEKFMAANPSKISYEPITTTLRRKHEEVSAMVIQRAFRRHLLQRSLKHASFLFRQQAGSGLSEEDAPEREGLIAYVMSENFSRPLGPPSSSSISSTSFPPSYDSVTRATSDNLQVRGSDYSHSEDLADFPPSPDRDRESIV

in vitro [3] = settings: rat, liver microsomes
[4] = target: T1, Sodium channel protein type 9 subunit alpha; experiment: Inhibition of human Nav1.7 expressed in HEK293 cells incubated for 3 to 5 mins at -125 mV holding potential by electrophysiology assay; format: cell-based
Target sequence in this assay (Q15858 whole entry): as the sequence (Q15858 whole entry, looked up) above

in vitro [5] = settings: human, liver microsomes
[6] = target: Voltage-gated inwardly rectifying potassium channel KCNH2 (Homo sapiens, UniProt Q12809)
Homo sapiens = species on record: Homo sapiens; experiment: Selectivity ratio of IC50 for human Nav1.5 expressed in HEK293 cells to human Nav1.7 expressed in HEK293 cells; format: cell-based
Outline: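 IC50s come from PatchXpress automated electrophysiology, and the ratio divides the hNav1.5 IC50 by the hNav1.7 IC50. For hNav1.7, cells were held at a voltage giving 20-50% channel inactivation. For hNav1.5, cells were held at -50 mV on the same platform.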

Cytochrome P450 2C9 [7] = target: T2, Cytochrome P450 2C9 (Homo sapiens, UniProt P11712)
T2 sequence (P11712 whole entry): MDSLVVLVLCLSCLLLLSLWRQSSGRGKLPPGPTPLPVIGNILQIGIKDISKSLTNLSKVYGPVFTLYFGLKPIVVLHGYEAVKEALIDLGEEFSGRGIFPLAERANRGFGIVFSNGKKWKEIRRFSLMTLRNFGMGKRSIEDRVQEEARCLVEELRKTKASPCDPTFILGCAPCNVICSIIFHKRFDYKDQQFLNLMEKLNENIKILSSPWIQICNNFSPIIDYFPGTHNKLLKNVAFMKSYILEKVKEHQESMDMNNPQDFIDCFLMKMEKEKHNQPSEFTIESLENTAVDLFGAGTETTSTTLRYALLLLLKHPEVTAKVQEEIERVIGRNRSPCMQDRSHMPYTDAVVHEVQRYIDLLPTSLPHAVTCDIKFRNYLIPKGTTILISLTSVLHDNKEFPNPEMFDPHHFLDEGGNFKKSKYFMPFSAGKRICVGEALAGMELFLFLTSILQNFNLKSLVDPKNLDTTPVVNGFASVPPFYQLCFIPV

Cytochrome P450 3A4 [8] = target: T3, Cytochrome P450 3A4 (Homo sapiens, UniProt P08684)
T3 sequence (P08684 whole entry): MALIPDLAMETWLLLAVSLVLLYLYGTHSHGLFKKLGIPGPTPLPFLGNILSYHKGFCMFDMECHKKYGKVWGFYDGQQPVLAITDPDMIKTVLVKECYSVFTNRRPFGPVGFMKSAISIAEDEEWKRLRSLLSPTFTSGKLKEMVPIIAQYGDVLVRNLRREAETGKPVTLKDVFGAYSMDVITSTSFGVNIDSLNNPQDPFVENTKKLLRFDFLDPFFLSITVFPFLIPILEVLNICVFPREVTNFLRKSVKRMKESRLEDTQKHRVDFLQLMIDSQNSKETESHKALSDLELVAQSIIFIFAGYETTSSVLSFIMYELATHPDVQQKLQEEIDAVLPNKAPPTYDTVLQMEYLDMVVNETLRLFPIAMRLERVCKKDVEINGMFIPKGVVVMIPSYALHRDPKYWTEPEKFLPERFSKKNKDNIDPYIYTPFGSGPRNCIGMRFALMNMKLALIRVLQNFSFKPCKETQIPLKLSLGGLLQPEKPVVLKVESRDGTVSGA

Cytochrome P450 2D6 [9] = target: T4, Cytochrome P450 2D6 (Homo sapiens, UniProt P10635)
Cytochrome P450 2C9 [10] = target: T2, Cytochrome P450 2C9; remark: listed apart in the source
Cytochrome P450 3A4 [11] = target: T3, Cytochrome P450 3A4; remark: listed apart in the source
Cytochrome P450 2D6 [12] = target: T4, Cytochrome P450 2D6; remark: listed apart in the source
[13] = Protein binding in rat plasma at 5 uM after 45 mins by LC-MS/MS analysis; format: ADME, cell-free; settings: read-out: PPB
[14] = Clearance in Harlan rat at 1 mg/kg, iv by LC-MS/MS analysis; format: ADME, organism-based; settings: in vivo
Outline: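 Male fed rats. The IV dose was given in 100% DMSO. The oral dose was given in 1% Tween 80, 2% HPMC, 97% water/NaOH (pH 8.5).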

Row | inhibition [1] | microsomal CLint at 1 µM (in vitro [3]) | IC50 [4] | microsomal CLint at 1 µM (in vitro [5]) | Compound | IC50 [2] | also measured
1 | < 5% |  |  |  | CS(=O)(=O)NC(=O)CSCC(=O)Nc1ccc(Cl)c(Cl)c1 |  | 
2 |  |  |  |  | CN(C)CCOC(c1ccccc1)c1ccccc1 |  | inhibition (Mus musculus): Active
3 |  | 28 µL/min/mg | 3.04 µM | < 14 µL/min/mg | CC(C)COc1ncc(-c2ccc(C(=O)NS(C)(=O)=O)c(F)c2)cc1Cl | 18 µM | 
4 |  | < 14 µL/min/mg | 0.26 µM | > 399 µL/min/mg | CC(C)COc1ncc(-c2ccc(C(=O)NS(C)(=O)=O)cc2C2=CCOC2)cc1Cl | > 42 µM | 
5 | < 5% |  |  |  | CS(=O)(=O)NC(=O)c1cc(-c2ccc(Cl)c(Cl)c2)[nH]n1 |  | 
6 |  |  | 10.7 µM |  | CS(=O)(=O)NC(=O)c1ccc(-c2ccc(Cl)c(Cl)c2)cc1 | > 42 µM | Ki [6]: > 30 µM
7 |  | < 14 µL/min/mg |  | < 14 µL/min/mg | COc1cc(C(=O)NS(C)(=O)=O)ccc1-c1cnc(Oc2cc(Cl)cc(Cl)c2)c(C(F)F)c1 | 18.8 µM | 
8 | < 5% |  |  |  | CS(=O)(=O)NC(=O)c1cc(-c2ccc(Cl)c(Cl)c2)on1 |  | 
9 |  | 16.5 µL/min/mg | 0.29 µM | 30 µL/min/mg | CC(C)COc1ncc(-c2ccc(C(=O)NS(C)(=O)=O)cc2Cl)cc1Cl |  | 
10 | < 5% |  |  |  | CS(=O)(=O)NC(=O)c1cc(-c2ccc(Cl)c(Cl)c2)nc2ccccc12 |  | 
11 |  |  | 0.28 µM |  | CS(=O)(=O)NC(=O)c1ccc2c(Oc3ccc(Cl)c(C(F)(F)F)c3)nccc2c1 | 14.4 µM | Ki [6]: > 30 µM; Ratio IC50 (Homo sapiens): > 40
12 |  | 22 µL/min/mg | 0.53 µM | 47 µL/min/mg | CC(C)COc1ncc(-c2cc(F)c(C(=O)NS(C)(=O)=O)cc2F)cc1Cl | > 30 µM | IC50 (Cytochrome P450 2C9 [7]): 34.7 µM; Ki [6]: > 30 µM; IC50 (Cytochrome P450 3A4 [8]): 48.6 µM; IC50 (Cytochrome P450 2D6 [9]): > 50 µM; IC50 (Cytochrome P450 2C9 [10]): 34.1 µM; IC50 (Cytochrome P450 3A4 [11]): > 50 µM; IC50 (Cytochrome P450 2D6 [12]): > 50 µM
13 |  | < 14 µL/min/mg | > 42 µM | 26 µL/min/mg | CC(C)COc1ncc(-c2ccc(C(=O)NS(C)(=O)=O)c(Cl)c2)cc1Cl |  | 
14 | < 5% |  |  |  | CS(=O)(=O)NC(=O)c1csc(Nc2ccc(Cl)c(Cl)c2)n1 |  | 
15 |  |  | 1.55 µM |  | CS(=O)(=O)NC(=O)c1ccc2c(-c3ccc(C(F)(F)F)c(Cl)c3)nccc2c1 | > 30 µM | Ki [6]: > 30 µM
16 |  | 33 µL/min/mg |  | < 14 µL/min/mg | COc1cc(C(=O)NS(C)(=O)=O)ccc1-c1cnc(Oc2cc(F)ccc2F)c(Cl)c1 | 23.7 µM | 
17 |  | 40 µL/min/mg |  | 385 µL/min/mg | COc1cc(C(=O)NS(C)(=O)=O)ccc1-c1cnc(N2CCC[C@H]2C(C)C)c(Cl)c1 | 2.5 µM | 
18 | < 5% |  |  |  | CS(=O)(=O)NC(=O)C(=O)c1cc(-c2ccc(Cl)c(Cl)c2)on1 |  | 
19 |  | 17 µL/min/mg | 0.55 µM | 102 µL/min/mg | COc1cc(C(=O)NS(C)(=O)=O)ccc1-c1cnc(OC2CCC2)c(Cl)c1 | 17.8 µM | 
20 |  |  | 1.24 µM |  | CC(C)COc1ncc(-c2c(F)cc(C(=O)NS(C)(=O)=O)cc2F)cc1Cl |  | 
21 |  |  | 0.11 µM |  | COc1cc(C(=O)NS(C)(=O)=O)c(F)cc1-c1cnc(OC2CCC2)c(Cl)c1 |  | 
22 |  |  | 0.59 µM |  | O=S(=O)(Nc1ncns1)c1ccc2c(-c3ccc(C(F)(F)F)c(Cl)c3)nccc2c1 | 27 µM | Ki [6]: 2 µM
23 | < 5% |  |  |  | CS(=O)(=O)NC(=O)c1ccc2nc(-c3ccc(Cl)c(Cl)c3)cn2c1 |  | 
24 | < 5% |  |  |  | CS(=O)(=O)NC(=O)C1CCN(C(=O)c2ccc(Cl)c(Cl)c2)C1 (stereo unspecified) |  | 
25 |  |  | 0.74 µM |  | CS(=O)(=O)NC(=O)c1cc(F)c(Oc2ccc(Cl)c(Cl)c2)cc1F | > 30 µM | Ki [6]: > 30 µM
26 |  | < 14 µL/min/mg | 0.15 µM | < 14 µL/min/mg | COc1cc(C(=O)NS(C)(=O)=O)ccc1-c1cnc(Oc2cc(Cl)cnc2OC)c(Cl)c1 | 11.6 µM | 
27 | < 5% |  |  |  | CS(=O)(=O)NC(=O)CSCc1ccc(Cl)c(Cl)c1 |  | 
28 | < 5% |  |  |  | CS(=O)(=O)NC(=O)c1ccc(=O)n(Cc2ccc(Cl)c(Cl)c2)c1 |  | 

Row | inhibition [1] | microsomal CLint at 1 µM (in vitro [3]) | IC50 [4] | microsomal CLint at 1 µM (in vitro [5]) | Compound | IC50 [2] | also measured
29 |  | 32 µL/min/mg | 0.35 µM | 44 µL/min/mg | COc1cc(C(=O)NS(C)(=O)=O)ccc1-c1cnc(OCC(C)C)c(Cl)c1 | > 30 µM | 
30 |  | < 14 µL/min/mg | 0.27 µM | > 399 µL/min/mg | CC(C)COc1ncc(-c2ccc(C(=O)NS(C)(=O)=O)cc2C(F)(F)F)cc1Cl | 3.1 µM | 
31 |  | < 14 µL/min/mg | 0.14 µM | > 399 µL/min/mg | CC(C)COc1ncc(-c2ccc(C(=O)NS(C)(=O)=O)cc2OC(F)(F)F)cc1Cl | 3.7 µM | 
32 | < 5% |  |  |  | CS(=O)(=O)NC(=O)CNC(=O)c1ccc(Cl)c(Cl)c1 |  | 
33 |  | 15 µL/min/mg |  | 39 µL/min/mg | COc1cc(C(=O)NS(C)(=O)=O)ccc1-c1cnc(Oc2cc(Cl)cc(Cl)c2)c(C#N)c1 | 16.1 µM | fraction unbound at 0.75 h, 5 µM [13]: < 0.001; clearance [14]: 30 mL/min/kg
34 |  | < 14 µL/min/mg | 1.19 µM | 14 µL/min/mg | CC(C)COc1ncc(-c2ccc(C(=O)NS(C)(=O)=O)cc2)cc1Cl |  | 
35 |  |  | 0.2 µM |  | CC(C)COc1ncc(Oc2nccc3cc(C(=O)NS(C)(=O)=O)ccc23)cc1Cl |  | 
36 |  | < 14 µL/min/mg | 0.109 µM | < 14 µL/min/mg | COc1cc(C(=O)NS(C)(=O)=O)ccc1-c1cnc(OCc2ccc(Cl)cc2)c(Cl)c1 | 21 µM | 
37 |  | < 14 µL/min/mg | 0.062 µM | 110 µL/min/mg | COc1cc(C(=O)NS(C)(=O)=O)c(F)cc1-c1cnc(OCC2(C)CC2)c(Cl)c1 |  | 
38 | < 5% |  |  |  | CS(=O)(=O)NC(=O)C1CC(=O)N(Cc2ccc(Cl)c(Cl)c2)C1 (stereo unspecified) |  | 
39 |  | < 14 µL/min/mg | 1.62 µM | 20 µL/min/mg | CC(C)COc1ncc(-c2ccc(C(=O)NS(C)(=O)=O)cc2C#N)cc1Cl | 24 µM | 
40 |  |  | 2.54 µM |  | CS(=O)(=O)NC(=O)c1cc(F)c(-c2ccc(Cl)c(Cl)c2)cc1F | > 42 µM | Ki [6]: > 30 µM
41 |  | < 14 µL/min/mg | 0.2 µM | < 14 µL/min/mg | COc1cc(C(=O)NS(C)(=O)=O)ccc1-c1cnc(OCC2(C)CC2)c(Cl)c1 | 9.3 µM | 
42 | < 5% |  |  |  | CS(=O)(=O)NC(=O)c1cscc1SCc1ccc(Cl)c(Cl)c1 |  | 
43 | < 5% |  |  |  | CC(C)(C)OC(=O)N[C@@H](CC(=O)NS(C)(=O)=O)Cc1ccc(Cl)c(Cl)c1 |  | 
44 | < 5% |  |  |  | CS(=O)(=O)NC(=O)Cc1ccc(Cl)c(Cl)c1 |  | 
45 |  |  |  |  | CS(=O)(=O)NC(=O)c1cc(F)c(COc2ccc(Cl)c(Cl)c2)cc1F |  | Ki [6]: > 30 µM
46 |  | < 14 µL/min/mg | 0.16 µM | 199 µL/min/mg | COc1cc(C(=O)NS(C)(=O)=O)ccc1-c1cnc(Sc2cccc(C)c2)c(Cl)c1 |  | 
47 |  | < 14 µL/min/mg | > 42 µM | 22 µL/min/mg | Cc1cc(-c2cnc(OCC(C)C)c(Cl)c2)ccc1C(=O)NS(C)(=O)=O |  | 
48 |  | 18 µL/min/mg | 10.6 µM | 18 µL/min/mg | CC(C)COc1ncc(-c2ncc(C(=O)NS(C)(=O)=O)cc2F)cc1Cl |  | 
49 |  | < 14 µL/min/mg | 0.028 µM | < 14 µL/min/mg | COc1cc(C(=O)NS(C)(=O)=O)ccc1-c1cnc(Oc2cc(Cl)cc(Cl)c2)c(C(F)(F)F)c1 | 2.35 µM | 
50 |  | < 14 µL/min/mg | > 42 µM | 19 µL/min/mg | CC(C)COc1ncc(-c2ccc(C(=O)NS(C)(=O)=O)cc2C(=O)N(C)C)cc1Cl |  | 
51 | < 5% |  |  |  | CS(=O)(=O)NC(=O)C1CC(=O)N(c2ccc(Cl)c(Cl)c2)C1 (stereo unspecified) |  | 
52 |  | 22 µL/min/mg | 0.66 µM | 27 µL/min/mg | CC(C)COc1ncc(-c2ccc(C(=O)NS(C)(=O)=O)cc2F)cc1Cl | 23 µM | 
53 | < 5% |  |  |  | Cc1nn(-c2ccc(Cl)c(Cl)c2)c(C)c1C(=O)NS(C)(=O)=O |  | 
54 | < 5% |  |  |  | CS(=O)(=O)NC(=O)CCc1ccc(Cl)c(Cl)c1 |  | 
55 | < 5% |  |  |  | CS(=O)(=O)NC(=O)Cc1ccc(NS(=O)(=O)c2ccc(Cl)c(Cl)c2)cc1 |  | 

Row | Compound | inhibition [1] | microsomal CLint at 1 µM (in vitro [3]) | IC50 [4] | microsomal CLint at 1 µM (in vitro [5]) | IC50 [2] | also measured
56 | COc1cc(C(=O)NS(C)(=O)=O)ccc1-c1cnc(Oc2cc(Cl)cc(Cl)c2)c(Cl)c1 |  | < 14 µL/min/mg | 0.036 µM | < 14 µL/min/mg | 6 µM | fraction unbound at 0.75 h, 5 µM [13]: < 0.001; clearance [14]: 9.33 to 12.2 mL/min/kg
